Measurements as given in ChEMBL document CHEMBL3091449, “Synthesis and antimicrobial profile of N-substituted imidazolium oximes and their monoquaternary salts against multidrug resistant bacteria” (2013).
Converted amounts (≈) assume the structure as drawn.

Assays:
Type in all cases: functional
[1] = test system: Aeromonas hydrophila; assay: Antibacterial activity against TEM-1/SHV-12 expressing Aeromonas hydrophila isolate 268 after 18 to 24 hrs by two-fold broth microdilution assay
How it was run: (§1)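 CLSI two-fold broth microdilution was used. Compounds were dissolved in DMSO, brought to 10 mg/mL in medium, then serially diluted in Mueller Hinton broth over 400–0.09 µg/mL. Overnight MHB cultures were diluted to 10^6 CFU/mL, and 10 µL was added per well. Plates were incubated 18–24 h at 37 °C, then 0.2 mg/mL INT was added for 30 min at 37 °C. MIC was the lowest concentration with no visible growth or pink colour, triplicate.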

[2] = test system: Enterococcus faecalis; assay: Antibacterial activity against Enterococcus faecalis ATCC 29212 after 18 to 24 hrs by two-fold broth microdilution assay; how it was run: as §1
[3] = test system: Klebsiella pneumoniae; assay: Antibacterial activity against Klebsiella pneumoniae FNSST 011 assessed as diameter of zone of inhibition at 30 ug/disc after 24 hrs by disc diffusion method; conditions: FNSST 011, 24 h, read-out: DIZ
How it was run: (§2)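 Ampicillin 30 µg discs were the positive control on Mueller Hinton agar. The agar was spread with 100 µL of a 10^6 cfu/mL overnight TSB culture grown at 37 °C. Plates were incubated 24 h at 37 °C, and zone diameter was read including the 6 mm disc, in triplicate, mean ± SE.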

[4] = test system: Escherichia coli; assay: Antibacterial activity against TEM-1/SHV-12 expressing Escherichia coli isolate 237 after 18 to 24 hrs by two-fold broth microdilution assay
How it was run: (§3)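 CLSI two-fold broth microdilution. Compounds dissolved in DMSO, 10 mg/mL stock, serially diluted to 400–0.09 µg/mL in Mueller Hinton broth. Wells inoculated with 10^6 CFU/mL bacteria and incubated 18–24 h at 37 °C. 0.2 mg/mL INT added for 30 min. MIC taken as the lowest concentration with no visible growth or pink colour. Triplicate.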

[5] = test system: Pseudomonas aeruginosa; assay: Antibacterial activity against GIM-1 expressing Pseudomonas aeruginosa isolate 197 after 18 to 24 hrs by two-fold broth microdilution assay; how it was run: as §1
[6] = test system: Klebsiella pneumoniae; assay: Antibacterial activity against Klebsiella pneumoniae FNSST 011 after 18 to 24 hrs by two-fold broth microdilution assay; how it was run: as §1
[7] = test system: Aeromonas caviae; assay: Antibacterial activity against […] expressing Aeromonas caviae isolate 258 after 18 to 24 hrs by two-fold broth microdilution assay; how it was run: as §1
[8] = test system: Aeromonas caviae; assay: Antibacterial activity against TEM-1/CTX-M-15 expressing Aeromonas caviae isolate 260 after 18 to 24 hrs by two-fold broth microdilution assay; how it was run: as §1
[9] = test system: Escherichia coli; assay: Antibacterial activity against Escherichia coli FNSST 982 after 18 to 24 hrs by two-fold broth microdilution assay; how it was run: as §1
[10] = test system: Clostridium perfringens; assay: Antibacterial activity against Clostridium perfringens FNSST 4999 assessed as diameter of zone of inhibition at 30 ug/disc after 24 hrs by disc diffusion method; conditions: FNSST 4999, 24 h, read-out: DIZ
How it was run: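 Ampicillin 30 µg disc run as positive control in CLSI disc diffusion. 100 µL of 10^6 cfu/mL bacteria spread on Mueller Hinton agar, incubated 24 h at 37 °C. Zone diameter measured in mm including the disc, triplicate, mean ± SE.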

[11] = test system: Bacillus cereus; assay: Antibacterial activity against Bacillus cereus ATCC 11778 after 18 to 24 hrs by two-fold broth microdilution assay; how it was run: as §1
[12] = test system: Kluyvera intermedia; assay: Antibacterial activity against TEM-1/SHV-12/[…] expressing Enterobacter intermedius isolate 243 after 18 to 24 hrs by two-fold broth microdilution assay; how it was run: as §1
[13] = test system: Enterobacter cloacae; assay: Antibacterial activity against TEM-1/SHV-12 expressing Enterobacter cloacae isolate 306 after 18 to 24 hrs by two-fold broth microdilution assay
[14] = test system: Escherichia coli; assay: Antibacterial activity against Escherichia coli FNSST 982 assessed as diameter of zone of inhibition at 30 ug/disc after 24 hrs by disc diffusion method; conditions: FNSST 982, 24 h, read-out: DIZ; how it was run: as §2
[15] = test system: Aeromonas hydrophila; assay: Antibacterial activity against Aeromonas hydrophila FNSST 014 assessed as diameter of zone of inhibition at 30 ug/disc after 24 hrs by disc diffusion method; conditions: FNSST 014, 24 h, read-out: DIZ; how it was run: as §2
[16] = test system: Escherichia coli; assay: Antibacterial activity against […] expressing Escherichia coli isolate 235 after 18 to 24 hrs by two-fold broth microdilution assay; how it was run: as §3
[17] = test system: Enterobacter cloacae; assay: Antibacterial activity against TEM-1/CTX-M-15 expressing Enterobacter cloacae isolate 62 after 18 to 24 hrs by two-fold broth microdilution assay
[18] = test system: Enterococcus faecalis; assay: Antibacterial activity against Enterococcus faecalis ATCC 29212 assessed as diameter of zone of inhibition at 30 ug/disc after 24 hrs by disc diffusion method; conditions: ATCC 29212, 24 h, read-out: DIZ; how it was run: as §2
[19] = test system: Staphylococcus aureus; assay: Antibacterial activity against Staphylococcus aureus ATCC 25923 assessed as diameter of zone of inhibition at 30 ug/disc after 24 hrs by disc diffusion method; conditions: ATCC 25923, 24 h, read-out: DIZ; how it was run: as §2
[20] = test system: Staphylococcus aureus; assay: Antibacterial activity against Staphylococcus aureus ATCC 25923 after 18 to 24 hrs by two-fold broth microdilution assay; how it was run: as §1
[21] = test system: Escherichia coli; assay: Antibacterial activity against […] expressing Escherichia coli isolate 4024 after 18 to 24 hrs by two-fold broth microdilution assay; how it was run: as §3
[22] = test system: Pseudomonas aeruginosa; assay: Antibacterial activity against Pseudomonas aeruginosa FNSST 982 after 18 to 24 hrs by two-fold broth microdilution assay; how it was run: as §1
[23] = test system: Acinetobacter baumannii; assay: Antibacterial activity against SIM-1 expressing Acinetobacter baumannii isolate 170 after 18 to 24 hrs by two-fold broth microdilution assay; how it was run: as §3
[24] = test system: Bacillus cereus; assay: Antibacterial activity against Bacillus cereus ATCC 11778 assessed as diameter of zone of inhibition at 30 ug/disc after 24 hrs by disc diffusion method; conditions: ATCC 11778, 24 h, read-out: DIZ; how it was run: as §2
[25] = test system: Klebsiella pneumoniae; assay: Antibacterial activity against TEM-1/SHV-12 expressing Klebsiella pneumoniae isolate 303 after 18 to 24 hrs by two-fold broth microdilution assay; how it was run: as §1
[26] = test system: Stenotrophomonas maltophilia; assay: Antibacterial activity against […] expressing Stenotrophomonas maltophilia isolate 125 after 18 to 24 hrs by two-fold broth microdilution assay; how it was run: as §1
[27] = test system: Clostridium perfringens; assay: Antibacterial activity against Clostridium perfringens FNSST 4999 after 18 to 24 hrs by two-fold broth microdilution assay; how it was run: as §3
[28] = test system: Pseudomonas aeruginosa; assay: Antibacterial activity against Pseudomonas aeruginosa FNSST 982 assessed as diameter of zone of inhibition at 30 ug/disc after 24 hrs by disc diffusion method; conditions: FNSST 982, 24 h, read-out: DIZ; how it was run: as §2
[29] = test system: Aeromonas hydrophila; assay: Antibacterial activity against Aeromonas hydrophila FNSST 014 after 18 to 24 hrs by two-fold broth microdilution assay; how it was run: as §1
[30] = test system: Enterobacter cloacae; assay: Antibacterial activity against CTX-15 expressing Enterobacter cloacae isolate 51 after 18 to 24 hrs by two-fold broth microdilution assay

SMILES: CO/N=C(\C(=O)N[C@@H]1C(=O)N2C(C(=O)O)=C(COC(C)=O)CS[C@H]12)c1csc(N)n1 [CEFOTAXIME]
- MIC [1]: 256 µg/mL (≈ 562 µM)
- MIC [2]: 0.5 µg/mL (≈ 1.1 µM)
- zone of inhibition at 30 µg/disc [3]: 21.4 mm
- MIC [4]: > 256 µg/mL
- MIC [5]: 256 µg/mL (≈ 562 µM)
- MIC [6]: 0.5 µg/mL (≈ 1.1 µM)
- MIC [7]: 258 µg/mL (≈ 566 µM)
- MIC [8]: 256 µg/mL (≈ 562 µM)
- MIC [9]: 0.5 µg/mL (≈ 1.1 µM)
- zone of inhibition at 30 µg/disc [10]: 28.5 mm
- MIC [11]: 0.25 µg/mL (≈ 0.549 µM)
- MIC [12]: 8 µg/mL (≈ 17.6 µM)
- MIC [13]: > 128 µg/mL
- zone of inhibition at 30 µg/disc [14]: 22.8 mm
- zone of inhibition at 30 µg/disc [15]: 14.7 mm
- MIC [16]: > 256 µg/mL
- MIC [17]: > 256 µg/mL
- zone of inhibition at 30 µg/disc [18]: 23.5 mm
- zone of inhibition at 30 µg/disc [19]: 21.7 mm
- MIC [20]: 0.5 µg/mL (≈ 1.1 µM)
- MIC [21]: 256 µg/mL (≈ 562 µM)
- MIC [22]: 16 µg/mL (≈ 35.1 µM)
- MIC [23]: > 256 µg/mL
- zone of inhibition at 30 µg/disc [24]: 26.8 mm
- MIC [25]: 64 µg/mL (≈ 141 µM)
- MIC [26]: 32 µg/mL (≈ 70.3 µM)
- MIC [27]: 0.1 µg/mL (≈ 0.22 µM)
- zone of inhibition at 30 µg/disc [28]: 10.4 mm
- MIC [29]: 8 µg/mL (≈ 17.6 µM)
- MIC [30]: 32 µg/mL (≈ 70.3 µM)
